Assay results reported in ChEMBL document CHEMBL2169846, “Design and synthesis of Pictet-Spengler condensation products that exhibit oncogenic-RAS synthetic lethality and induce non-apoptotic cell death” (Bioorg Med Chem Lett, 2012).
Calls of active or inactive are those of the source. No cut-off for these calls is given here.

Target: E3 ubiquitin-protein ligase Mdm2 (Homo sapiens) (UniProt Q00987)
Assay: Inhibition of wild type Mdm2 at 20 ug/mL after 2 hrs by cell-based luciferase assay
Settings: not given

Sequence of E3 ubiquitin-protein ligase Mdm2 (Homo sapiens) (Q00987 whole entry, looked up): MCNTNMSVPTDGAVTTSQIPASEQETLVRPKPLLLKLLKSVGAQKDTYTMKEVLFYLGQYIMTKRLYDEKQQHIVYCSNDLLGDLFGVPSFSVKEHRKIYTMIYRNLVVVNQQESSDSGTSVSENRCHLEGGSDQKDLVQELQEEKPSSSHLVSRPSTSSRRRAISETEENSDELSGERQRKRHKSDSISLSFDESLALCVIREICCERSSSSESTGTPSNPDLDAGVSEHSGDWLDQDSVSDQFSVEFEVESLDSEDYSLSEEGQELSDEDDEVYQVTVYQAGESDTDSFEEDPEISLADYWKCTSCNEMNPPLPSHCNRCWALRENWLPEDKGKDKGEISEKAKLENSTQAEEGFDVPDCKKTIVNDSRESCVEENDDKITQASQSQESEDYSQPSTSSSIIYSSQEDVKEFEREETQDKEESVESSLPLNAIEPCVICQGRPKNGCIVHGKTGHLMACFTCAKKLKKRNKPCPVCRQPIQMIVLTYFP

Row | SMILES | inhibition
1 | CCOC(=O)C1c2[nH]c3ccccc3c2CCN1C(=O)OC (centres undefined) | inactive
2 | CN1C(=O)C(Cc2nccc3c4ccccc4n(C)c23)C(=O)N(C)C1=O | inactive
3 | COC(=O)N1CCc2c(n(C(=O)OC(C)(C)C)c3ccccc23)C1C(OC)OC (centres undefined) | inactive
4 | CCCN1C(=O)C(CCC2NCCc3c2[nH]c2ccccc32)C(=O)N(CCC)C1=O (centres undefined) | inactive
5 | CCOC(=O)C1NCCc2c1[nH]c1ccccc21 (centres undefined) | inactive
6 | CC(CC1C(=O)N(C)C(=O)N(C)C1=O)C1NCCc2c1n(C(=O)OC(C)(C)C)c1ccccc21 (centres undefined) | inactive

Test system: E3 ubiquitin-protein ligase Mdm2 (Homo sapiens), Q00987 [C464A]
Sequence (Q00987 whole entry C464A): as the sequence (Q00987 whole entry, looked up) above, with C464A counted along it
Assay: Inhibition of Mdm2 C464A mutant at 20 ug/mL after 2 hrs by cell-based luciferase assay
Settings: not given

Row | SMILES | inhibition
7 | CCOC(=O)C1c2[nH]c3ccccc3c2CCN1C(=O)OC (centres undefined) | inactive
8 | CN1C(=O)C(Cc2nccc3c4ccccc4n(C)c23)C(=O)N(C)C1=O | inactive
9 | COC(=O)N1CCc2c(n(C(=O)OC(C)(C)C)c3ccccc23)C1C(OC)OC (centres undefined) | inactive
10 | CCCN1C(=O)C(CCC2NCCc3c2[nH]c2ccccc32)C(=O)N(CCC)C1=O (centres undefined) | inactive
11 | CCOC(=O)C1NCCc2c1[nH]c1ccccc21 (centres undefined) | inactive
12 | CC(CC1C(=O)N(C)C(=O)N(C)C1=O)C1NCCc2c1n(C(=O)OC(C)(C)C)c1ccccc21 (centres undefined) | inactive

Test system: HT-1080
Assay: Cytotoxicity against human HT1080 cells after 48 hrs by alamar blue assay
Format: functional
Settings: HT-1080, 48 h, read-out: LC50 (the source's name)

Row | SMILES | CC50 [µM]
13 | CN1C(=O)C(Cc2nccc3c4ccccc4n(C)c23)C(=O)N(C)C1=O | 57.1
14 | CCOC(=O)C1NCCc2c1[nH]c1ccccc21 (centres undefined) | 81.9

Test system: RKO
Assay: Cytotoxicity against human RKO cells after 48 hrs by alamar blue assay
Format: functional
Settings: read-out: LC50 (the source's name)

Row | SMILES | CC50 [µM]
15 | CN1C(=O)C(Cc2nccc3c4ccccc4n(C)c23)C(=O)N(C)C1=O | 15.4

Test system: MCF7
Assay: Cytotoxicity against human MCF7 cells after 48 hrs by alamar blue assay
Format: functional
Settings: MCF7, 48 h, read-out: LC50 (the source's name)

Row | SMILES | CC50 [µM]
16 | CN1C(=O)C(Cc2nccc3c4ccccc4n(C)c23)C(=O)N(C)C1=O | 57.1

Test system: U2OS
Assay: Cytotoxicity against human U2OS cells after 48 hrs by alamar blue assay
Format: functional
Settings: read-out: LC50 (the source's name)

Row | SMILES | CC50 [µM]
17 | CN1C(=O)C(Cc2nccc3c4ccccc4n(C)c23)C(=O)N(C)C1=O | 14.2
18 | COC(=O)N1CCc2c(n(C(=O)OC(C)(C)C)c3ccccc23)C1C(OC)OC (centres undefined) | 48.7
19 | CCOC(=O)C1NCCc2c1[nH]c1ccccc21 (centres undefined) | 81.9

Test system: not listed separately
Assay: Cytotoxicity against human HT1299 cells after 48 hrs by alamar blue assay
Format: functional
Settings: HT1299, 48 h, read-out: LC50 (the source's name)

Row | SMILES | CC50 [µM]
20 | CN1C(=O)C(Cc2nccc3c4ccccc4n(C)c23)C(=O)N(C)C1=O | 57.5

Test system: not listed separately
Assay: Cytotoxicity against human BJeH cells expressing wild type RAS after 48 hrs by alamar blue assay
Format: functional, cell-based
Settings: read-out: LC50 (the source's name)

Row | SMILES | CC50 [µM]
21 | CCOC(=O)C1NCCc2c1[nH]c1ccccc21 (centres undefined) | 71.7

Test system: not listed separately
Assay: Cytotoxicity against human BJeLR cells expressing RAS G12V mutant after 48 hrs by alamar blue assay
Format: functional, cell-based
Settings: read-out: LC50 (the source's name)

Row | SMILES | CC50 [µM]
22 | CCOC(=O)C1NCCc2c1[nH]c1ccccc21 (centres undefined) | 71.7
23 | CC(CC1C(=O)N(C)C(=O)N(C)C1=O)C1NCCc2c1n(C(=O)OC(C)(C)C)c1ccccc21 (centres undefined) | 42.7

Test system: HT-1080
Assay: Cytotoxicity against human HT1080 cells at 20 ug/mL after 48 hrs by alamar blue assay
Format: functional, cell-based
Settings: not given
Method in brief: (§1)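 Each cell line exposed for 48 h to a 2-fold, 12-point dilution series beginning at 20 µg/mL. Viability by Alamar blue; LC50 derived from the curves.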

Row | SMILES | Activity
24 | CCOC(=O)C1c2[nH]c3ccccc3c2CCN1C(=O)OC (centres undefined) | inactive
25 | COC(=O)N1CCc2c(n(C(=O)OC(C)(C)C)c3ccccc23)C1C(OC)OC (centres undefined) | inactive
26 | CCCN1C(=O)C(CCC2NCCc3c2[nH]c2ccccc32)C(=O)N(CCC)C1=O (centres undefined) | inactive
27 | CC(CC1C(=O)N(C)C(=O)N(C)C1=O)C1NCCc2c1n(C(=O)OC(C)(C)C)c1ccccc21 (centres undefined) | inactive

Test system: RKO
Assay: Cytotoxicity against human RKO cells at 20 ug/mL after 48 hrs by alamar blue assay
Format: functional, cell-based
Settings: not given
Method in brief: as §1

Row | SMILES | Activity
28 | CCOC(=O)C1c2[nH]c3ccccc3c2CCN1C(=O)OC (centres undefined) | inactive
29 | COC(=O)N1CCc2c(n(C(=O)OC(C)(C)C)c3ccccc23)C1C(OC)OC (centres undefined) | inactive
30 | CCCN1C(=O)C(CCC2NCCc3c2[nH]c2ccccc32)C(=O)N(CCC)C1=O (centres undefined) | inactive
31 | CCOC(=O)C1NCCc2c1[nH]c1ccccc21 (centres undefined) | inactive
32 | CC(CC1C(=O)N(C)C(=O)N(C)C1=O)C1NCCc2c1n(C(=O)OC(C)(C)C)c1ccccc21 (centres undefined) | inactive

Test system: MCF7
Assay: Cytotoxicity against human MCF7 cells at 20 ug/mL after 48 hrs by alamar blue assay
Format: functional, cell-based
Settings: not given
Method in brief: as §1

Row | SMILES | Activity
33 | CCOC(=O)C1c2[nH]c3ccccc3c2CCN1C(=O)OC (centres undefined) | inactive
34 | COC(=O)N1CCc2c(n(C(=O)OC(C)(C)C)c3ccccc23)C1C(OC)OC (centres undefined) | inactive
35 | CCCN1C(=O)C(CCC2NCCc3c2[nH]c2ccccc32)C(=O)N(CCC)C1=O (centres undefined) | inactive
36 | CCOC(=O)C1NCCc2c1[nH]c1ccccc21 (centres undefined) | inactive
37 | CC(CC1C(=O)N(C)C(=O)N(C)C1=O)C1NCCc2c1n(C(=O)OC(C)(C)C)c1ccccc21 (centres undefined) | inactive

Test system: U2OS
Assay: Cytotoxicity against human U2OS cells at 20 ug/mL after 48 hrs by alamar blue assay
Format: functional, cell-based
Settings: not given

Row | SMILES | Activity
38 | CCOC(=O)C1c2[nH]c3ccccc3c2CCN1C(=O)OC (centres undefined) | inactive
39 | CCCN1C(=O)C(CCC2NCCc3c2[nH]c2ccccc32)C(=O)N(CCC)C1=O (centres undefined) | inactive
40 | CC(CC1C(=O)N(C)C(=O)N(C)C1=O)C1NCCc2c1n(C(=O)OC(C)(C)C)c1ccccc21 (centres undefined) | inactive

Test system: HT1299
Assay: Cytotoxicity against human HT1299 cells at 20 ug/mL after 48 hrs by alamar blue assay
Format: functional, cell-based
Settings: not given
Method in brief: as §1

Row | SMILES | Activity
41 | CCOC(=O)C1c2[nH]c3ccccc3c2CCN1C(=O)OC (centres undefined) | inactive
42 | COC(=O)N1CCc2c(n(C(=O)OC(C)(C)C)c3ccccc23)C1C(OC)OC (centres undefined) | inactive
43 | CCCN1C(=O)C(CCC2NCCc3c2[nH]c2ccccc32)C(=O)N(CCC)C1=O (centres undefined) | inactive
44 | CCOC(=O)C1NCCc2c1[nH]c1ccccc21 (centres undefined) | inactive
45 | CC(CC1C(=O)N(C)C(=O)N(C)C1=O)C1NCCc2c1n(C(=O)OC(C)(C)C)c1ccccc21 (centres undefined) | inactive

Test system: BJeH
Assay: Cytotoxicity against human BJeH cells expressing wild type RAS at 20 ug/mL after 48 hrs by alamar blue assay
Format: functional, cell-based
Settings: not given

Row | SMILES | Activity
46 | CCOC(=O)C1c2[nH]c3ccccc3c2CCN1C(=O)OC (centres undefined) | inactive
47 | CN1C(=O)C(Cc2nccc3c4ccccc4n(C)c23)C(=O)N(C)C1=O | inactive
48 | COC(=O)N1CCc2c(n(C(=O)OC(C)(C)C)c3ccccc23)C1C(OC)OC (centres undefined) | inactive
49 | CCCN1C(=O)C(CCC2NCCc3c2[nH]c2ccccc32)C(=O)N(CCC)C1=O (centres undefined) | inactive
50 | CC(CC1C(=O)N(C)C(=O)N(C)C1=O)C1NCCc2c1n(C(=O)OC(C)(C)C)c1ccccc21 (centres undefined) | inactive

Test system: BJeLR
Assay: Cytotoxicity against human BJeLR cells expressing RAS G12V mutant at 20 ug/mL after 48 hrs by alamar blue assay
Format: functional, cell-based
Settings: not given

Row | SMILES | Activity
51 | CCOC(=O)C1c2[nH]c3ccccc3c2CCN1C(=O)OC (centres undefined) | inactive
52 | CN1C(=O)C(Cc2nccc3c4ccccc4n(C)c23)C(=O)N(C)C1=O | inactive
53 | COC(=O)N1CCc2c(n(C(=O)OC(C)(C)C)c3ccccc23)C1C(OC)OC (centres undefined) | inactive
54 | CCCN1C(=O)C(CCC2NCCc3c2[nH]c2ccccc32)C(=O)N(CCC)C1=O (centres undefined) | inactive
